Source: PubChem
FN deposition inh: fibronectin deposition inhibition. AH1F fibroblasts, Alexa488-fibronectin deposition fluorescence, overnight. inhibition, % at 12.6 µM. 350,000 tested, 0.086% active;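 active means mean inhibition across replicates of 30% or more, regardless of how many single replicates reach that level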;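 further: positive control wells lacked labelled fibronectin entirely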
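Material: AH1F fibroblast monolayer depositing Alexa488-labelled fibronectin into matrix | Input: 10000 AH1F cells/well | Medium: DMEM plus 2% serum, read in PBS | Reagent: Alexa488-fibronectin, 24 nM final in well | Compound dosing: One dose per compound, pinned | Schedule: 1 h adhesion, overnight exposure | Measured by: Fluorescence at 485 nm excitation, 525 nm emission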
AF4-AF9 inh: MLL-AF4/AF9 protein interaction inhibition; inhibition, % at 10 µM; AlphaScreen, biotin-AF4 peptide binding to FLAG-AF9; P42568; 350,000 tested, 0.47% active; AID 651704;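 active means every replicate reaching a set inhibition limit, whatever the replicate mean, cut at about 25% in these data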;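 further: 0% = plate neutral control median and 100% = total signal loss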
PDI inh: inhibitors of human protein disulfide isomerase. PDI insulin aggregation turbidity, A650, 90 min. 350,000 tested, 0.052% active. AID 588391. inhibition, % at 10 µM. P07237;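 active means mean inhibition across replicates of 30% or more, whatever share of single replicates reach that level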
ERp5 inh: blocks human ERp5 reductase activity on insulin | 350,000 tested, 0.05% active | inhibition, % at 9.99 µM | Q15084 | AID 651711 | ERp5 insulin aggregation, absorbance 650 nm, 90 min;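 active means mean replicate inhibition above about 25%, with every replicate also reaching it, limit read from the data, passing the limit was not always enough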
SIRT5 block: sirtuin-5 (human) deacylase inhibition; Q9NXA8; inhibition, % at 15 µM; 330,000 tested, 1.1% active; Purified SirT5, succinyl-peptide AMC, trypsin-coupled fluorescence; in the data active means inhibition above about 15%
Target sequence (Q9NXA8 whole entry, looked up): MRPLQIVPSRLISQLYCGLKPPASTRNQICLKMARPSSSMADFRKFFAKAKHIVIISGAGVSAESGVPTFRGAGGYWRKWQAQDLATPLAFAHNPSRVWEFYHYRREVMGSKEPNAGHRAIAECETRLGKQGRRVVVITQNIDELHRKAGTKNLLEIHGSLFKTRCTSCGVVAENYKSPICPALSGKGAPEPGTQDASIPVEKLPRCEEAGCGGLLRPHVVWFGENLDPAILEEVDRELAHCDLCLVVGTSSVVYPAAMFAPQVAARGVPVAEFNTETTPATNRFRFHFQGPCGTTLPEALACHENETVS
* = called active by the depositor; ? = inconclusive; . = no result given; ! = not confirmed by another sample. The list is not random: actives were taken first. Their share in the collection is about 1.3%.

SMILES	FN deposition inh	AF4-AF9 inh	PDI inh	ERp5 inh	SIRT5 block
C[C@@H]1CCCCO[C@@H](CN(C)Cc2ccc(Cl)c(Cl)c2)[C@@H](C)CN([C@@H](C)CO)C(=O)c2cc(NC(=O)NC3CCCCC3)ccc2O1	.	4	.	1	16*
CC(C)c1ccc(NC(=O)CN2C(=O)NC(Cc3c[nH]c4ccccc34)C2=O)cc1 (stereo unspecified)	-2	?	1	2	-3
O=C(O)CCCN1C(=O)/C(=C/C=C/c2ccco2)SC1=S	6	1	7	12	32*
O=C1NC[C@H](Cc2ccccc2)N(C[C@@H]2CCCN2C[C@H](Cc2ccc(O)cc2)N2C[C@H](Cc3ccc(O)cc3)N(CCc3ccccc3)C(=O)C2=O)C1=O	.	0	.	-4	0
O=C1SCCN1N=Cc1ccc([N+](=O)[O-])o1	2	-2	-7	10	22*
C[C@@H]1CN([C@@H](C)CO)S(=O)(=O)c2ccc(/C=C/c3ccccc3)cc2O[C@@H]1CN(C)C(=O)c1ccc2c(c1)OCO2	.	2	.	0	24*
C[C@H]1CN([C@@H](C)CO)C(=O)c2cc(NS(=O)(=O)c3ccc(F)cc3)ccc2O[C@H]1CN(C)C(=O)Nc1ccc(C(F)(F)F)cc1	.	-2	.	2	2
CCCNC(=O)[C@H]1[C@H](CO)[C@H]2Cn3c(ccc(-c4ccc(OC)cc4)c3=O)[C@H]2N1CCC	.	-3	.	-4	16*
COc1ccc(C)cc1N(CC(=O)Nc1cccc(N(C)S(C)(=O)=O)c1)S(C)(=O)=O	32*	.	-4	0	.
COc1ccc(NS(=O)(=O)c2ccc(C)c(NC(=O)CN3C(=O)NC4(CCCC4)C3=O)c2)cc1	2	41*	1	2	-5
C[C@H](CO)N1C[C@H](C)[C@@H](CN(C)Cc2cccnc2)Oc2cc(C#CC3CCCC3)ccc2S1(=O)=O	-29	6	.	-3	15*
Cc1cccc(NC(=O)N2CCCC(CNC(=O)c3ccccc3Cl)C2)c1C (stereo unspecified)	5	-2	-4	-1	31*
CCc1nnc(NC(=O)C2CCCN2S(=O)(=O)c2ccc(C)cc2)s1 (stereo unspecified)	-1	.	1	.	.
COc1ccc(S(=O)(=O)Nc2ccc3c(c2)C(=O)N([C@H](C)CO)C[C@@H](C)[C@@H](CN(C)C)OCCCC[C@@H](C)O3)cc1	6	3	.	3	-3
CCN1[C@@H]2c3ccc(-c4cccc(F)c4)c(=O)n3C[C@@H]2[C@@H](CO)[C@@H]1C(=O)N[C@H](C)c1ccccc1	.	1	.	2	27*
CCOc1cc(OCC)cc(C(=O)N2CCC[C@@H]2C(=O)N2CCC[C@H]2C(=O)NCc2ccncc2)c1	-9	3	.	-2	2
Fc1cccc(Cl)c1Cn1nnc2c(NCc3ccccn3)ncnc21	-5	.	-6	.	.
CCOC(=O)c1ccccc1-n1c(C)cc(C2N=C(N)Nc3nc4ccccc4n32)c1C (stereo unspecified)	.	25*	-8	5	-3
COc1ccc(-c2csc(NC(=O)c3cccc(S(=O)(=O)N4CCN(C)CC4)c3)n2)cc1	5	.	-2	.	.
CCC(=O)NCCc1nc(-c2ccccc2)no1	1	2	-2	4	2
CC(NC(=O)c1ccc2c(c1)S(=O)(=O)N=C1CCCCCN12)c1ccc(S(N)(=O)=O)cc1 (stereo unspecified)	3	-1	1	9	-5
Fc1ccc(/C=N/Nc2ncnc3nc[nH]c23)cc1F	9	3	-12	-4	-1
O=C(NNS(=O)(=O)c1ccc(F)cc1)c1ccc(O)cc1	-2	1	4	1	1
C[C@H]1CN([C@@H](C)CO)C(=O)c2cccc(NS(C)(=O)=O)c2O[C@H]1CN(C)Cc1ccccc1	.	-5	.	4	15*
O=C(Nc1ccc(F)cc1)c1oc2ccccc2c1NC(=O)C1CCCC1	.	-1	6	5	-2
SMILES	FN deposition inh	AF4-AF9 inh	PDI inh	ERp5 inh	SIRT5 block
Cn1cc(Br)c(C(=O)Nc2c(F)c(F)c(F)c(F)c2F)n1	0	-2	5	-3	21*
CC1CCN(C(=O)C2CCC(=O)N(Cc3ccc(Cl)cc3)C2)CC1 (stereo unspecified)	5	-22	1	-4	23*
CCOC(=O)C(C)OC(=O)C1=C(C)NC(=O)NC1c1ccc2c(c1)OCO2 (stereo unspecified)	-1	-1	-4	3	20*
C[C@@H]1CN([C@@H](C)CO)S(=O)(=O)c2ccc(Br)cc2O[C@H]1CN(C)CC1CCCC1	-1	-1	.	2	7
C[C@@H]1CN([C@@H](C)CO)S(=O)(=O)c2ccc(C#CC3CCCCC3)cc2O[C@@H]1CN(C)Cc1cccnc1	5	4	5	2	-4
Cc1cc(=O)oc2c1ccc1oc(/C(=N/O)c3ccccc3)c(C)c12	.	.	1	.	.
CC(/C=N/NC(=O)c1cccs1)=C\c1ccco1	-4	7	0	2	6
CCCc1ccc(-c2cc(NC(=O)CSc3nnc(N)s3)n(-c3ccccc3)n2)cc1	2	6	19	3	20*
CC(=O)Nc1nnc(-c2ccc(Cl)s2)o1	-2	45*	-5	-1	-1
COCC(=O)N(C)C[C@H]1Oc2cc(C#CC(C)(C)O)ccc2S(=O)(=O)N([C@@H](C)CO)C[C@@H]1C	.	-1	.	47*	-3
Cc1ccc(-c2nc(C#N)c(N3CCC(C)CC3)o2)cc1	-2	28*	1	3	-5
C[C@H](CO)N1C[C@H](C)[C@H](CN(C)S(C)(=O)=O)Oc2ncc(C#Cc3ccc(C(F)(F)F)cc3)cc2C1=O	16	0	.	-3	1
Oc1ccc(C[C@H]2CNC(=S)N2CC2CCCN2C[C@H](Cc2ccc(O)cc2)N2C[C@H](Cc3ccc(O)cc3)N(CC3CCCCCC3)C2=S)cc1 (stereo partly specified)	.	-1	3	12	17*
COc1ccc2c3c([nH]c2c1)[C@H](CO)N(C(=O)NC(C)C)CC31CN(C(=O)C2CCCC2)C1	.	3	.	67*	-1
CCOc1cccc(C(=O)NC(=S)Nc2cccc(C)c2)c1	.	1	4	6	2
c1ccc(Cn2nnnc2C(c2cccs2)N2CCCCCC2)cc1 (stereo unspecified)	10	.	-10	.	.
COCC(=O)N(C)C[C@@H]1Oc2cc(C#CC(C)(C)O)ccc2S(=O)(=O)N([C@H](C)CO)C[C@H]1C	.	-2	.	-37	-3
C[C@H](CO)N1C[C@H](C)[C@H](CN(C)Cc2ccc(Cl)c(Cl)c2)Oc2ccc(NC(=O)CCCCCC(=O)Nc3ccccc3N)cc2C1=O	.	-3	.	-1	24*
